# A selection: hits, their analogues and other compounds. The true share with any hit is near 4.9%.
# CHT block: inhibits the human high affinity choline transporter. Q9GZV3. CHT-expressing cells, membrane potential dye, choline response; stronger effect = lower value. B-score at 10 µM. actives 0.86% (n = 310,000). AID 488975;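 active = B-score over 3 SD under the library average, and starting fluorescence ratio not unusually high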;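 note: choline stimulus applied at its EC90 after an EC20 pre-addition; B-score computed on integrated fluorescence ratio after choline addition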
# HSF1 inhib: HSF1 inhibition; activity change, negative = inhibition, % at 7.5 µM (by protocol); actives 0.77% (n = 300,000); NIH3T3-HGL HSE-luciferase, MG132-induced, luminescence 8 h; stronger effect = lower value; AID 2098;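 active = more than half of replicate wells show activity change below -50%, luminescence cut by over half; inconclusive = some wells, but at most half, below -50%; inactive = no replicate well below -50%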;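 note: luciferase reports HSF-1 transcriptional activity via heat shock element; 0% = median of DMSO wells and -100% = zero luminescence signal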
# Hep lipid drop: modulators of hepatic lipid droplet formation; actives 0.4% (n = 240,000); AML12 mouse hepatocytes, oleate lipid droplets, BODIPY imaging; AID 1656; inhibition, % at 6.5 µM;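 active = lipid droplet intensity inhibited by at least 50%, with more than 500 cells counted; inconclusive = wells with under 300 cells, treated as cytotoxic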
#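 System: AML12 hepatocytes (mouse). Probe or stimulus: oleic acid at 100 µM to induce lipid droplet formation. Times: overnight treatment with compound plus oleate. Detection: Image-based BODIPY and DAPI two-channel analysis. Evaluation: percent inhibition of filter-corrected integrated lipid droplet intensity per well.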
# PHOSPHO1 inh: blocks human PHOSPHO1 phosphatase activity | Q8TCT1 | recombinant PHOSPHO1, absorbance phosphatase assay | inhibition, % at 13.3 µM | actives 1.1% (n = 290,000) | AID 1565; in the data active = inhibition above about 60%
# Target sequence (Q8TCT1 whole entry, looked up): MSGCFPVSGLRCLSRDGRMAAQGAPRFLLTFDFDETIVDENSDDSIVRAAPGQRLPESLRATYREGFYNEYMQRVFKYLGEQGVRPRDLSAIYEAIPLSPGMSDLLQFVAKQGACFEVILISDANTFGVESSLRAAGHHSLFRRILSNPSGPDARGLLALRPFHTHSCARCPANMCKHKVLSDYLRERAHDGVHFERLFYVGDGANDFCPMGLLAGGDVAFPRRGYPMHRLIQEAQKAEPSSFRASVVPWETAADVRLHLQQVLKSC
# CHT allo act: allosteric activators of human choline transporter CHT; B-score at 10 µM; AID 488977; CHT-expressing cells, membrane potential dye, choline EC20; stronger effect = higher value; LV-AA mutant CHT in HEK293 cells; actives 0.49% (n = 310,000);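 active = initial fluorescence not abnormally high and integrated response B-score, plate-corrected, over 3 SD above library mean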
# HSF1 activator: increases HSF-1 driven luciferase reporter signal | NIH3T3-HGL HSF-1 luciferase reporter, MG132, 8 h; 100% = twice DMSO control signal | actives 1.7% (n = 300,000) | AID 504408 | activation, % at 9 µM;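 active = mean replicate activation of at least 50% with a set share of replicates each reaching 50%; inconclusive = only one of those two conditions met; inactive = mean below 50% and too few replicates reaching it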;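 note: 0% = median of the neutral control wells and 100% = twice that signal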
# Numbers without * were called inactive; i = inactive; ? = inconclusive; · = not tested or not shown.
SMILES,CHT block,HSF1 inhib,Hep lipid drop,PHOSPHO1 inh,CHT allo act,HSF1 activator
COc1ccc(S(=O)(=O)N(C(=O)C(C)C)c2ccc3oc(=O)sc3c2)cc1,i,8,-1,97*,i,24
Cc1ccc(N=c2c([N+](=O)[O-])nn(-c3ccc4c(c3)OCCO4)n2O)cc1F,i,-79*,2,-27,i,-84
c1ccc(-c2nnc(-c3c[nH]c4ccccc34)nc2-c2ccccc2)cc1,i,3,8,-9,i,-12
Cc1ccc(N=C2SC(C(=O)NCCc3ccccc3)CC(=O)N2C)cc1C (stereo not given),i,18,-32,0,i,70*
C=CCn1c(C)cc(C(=O)CSc2nnc3c(Cl)cc(Cl)cn23)c1C,i,-19,-16,62*,i,-15
CCOc1ccc(NC(=S)NC(=O)c2ccco2)cc1,i,26,-1,5,i,52*
Cc1ccc(NC(=O)Cn2cc(C(=O)C3CC3)c3ccccc32)c(C)c1,i,-17,17,44,i,-15
C1CCC(n2nnnc2CN2CCN(C3CCCC3)CC2)CC1,i,0,·,8,i,-5
Cc1ccc(-c2cccc(C3CC=CC4C3C(=O)N(Cc3ccccc3)C4c3ccc4ccccc4c3)c2)cc1 (stereo not given),i,-8,-5,40,i,-3
COc1c(Cl)cccc1-c1cn2ccc(C)cc2n1,i,26,7,-7,i,58*
CC(C)CCN=CC1=C(O)CC(c2ccccc2)CC1=O (stereo not given),i,28,-12,32,i,67*
CCOC(=O)c1c(C)[nH]c(C)c1C(=O)COC(=O)c1nc2nccc(C)n2n1,i,1,16,32,i,-22
O=C(CSc1ncccc1-c1nc2ccccc2[nH]1)NCc1ccco1,i,-8,·,61*,i,-22
COc1ccc(-c2nc3ccccn3c2NCc2ccc3c(c2)OCO3)cc1,i,3,-28,-4,i,-2
COC(=O)c1ccc(CSc2nc3c(cnn3-c3ccc(C)cc3)c(=O)[nH]2)o1,i,6,-4,-14,i,5
CC(C)S(=O)(=O)c1csc(NC(=O)Nc2ccc(Cl)cc2)c1,i,60,-10,16,i,77*
CC(=O)Nc1ccc(NC(=O)c2ccccc2S(=O)(=O)c2ccc([N+](=O)[O-])cc2)cc1,i,-6,-1,50,i,-5
COc1cc(CO)ccc1Oc1nnnn1-c1ccc(C(N)=O)cc1,i,-4,4,-6,i,-12
O=C(Cn1cc([N+](=O)[O-])cn1)N1CCCc2ccccc21,i,1,-2,64*,i,-5
CCCC(=O)c1ccc2c(c1)OCCO2,i,2,2,6,i,29
COc1ccc(-c2cc(C(=O)N/N=C(\C)c3cccnc3)c3ccccc3n2)c(OC)c1,i,-2,-7,45,i,3
C=CCNC(=O)/C(C#N)=C\c1cc(Cl)c(OCC)c(OC)c1,i,-4,-5,-17,i,0
O=C(/C=C/c1ccccc1Cl)Nc1ccncc1,i,38,·,5,i,53*
CCOc1ccc(Nc2ccc(N3C(=O)CCC3=O)cc2[N+](=O)[O-])cc1,i,2,0,-23,i,2
CC(C)CCN(C)c1ccc(/C=N/n2cnnc2)cc1,i,6,-10,-31,i,4
SMILES,CHT block,HSF1 inhib,Hep lipid drop,PHOSPHO1 inh,CHT allo act,HSF1 activator
CC1CCN(C(=O)c2cc3c(ccc4ccccc43)o2)CC1,i,-7,-17,12,i,-7
Cc1ccc(NC(=O)c2cnc(N3CCN(c4ccccn4)CC3)c3ccccc23)c(Br)c1,i,-63*,-2,-22,i,-66
O=C1c2ccccc2C(=O)N1CCSc1ccccc1,i,65,·,9,i,103*
Cc1ccccc1NC(=O)C[n+]1cc(-c2ccccc2)n2c1CCC2,i,-7,2,-17,i,10
COc1ccc(OC)c(NC(=O)CSCC(=O)O)c1,i,-90*,7,-4,i,-92
O=C(c1ccc2c(c1)OCO2)C1CCCN(Cc2cc(F)ccc2-n2cccn2)C1 (stereo not given),i,-1,-12,44,i,-4
COc1c([N+](=O)[O-])c(=O)oc2ccccc12,i,-72*,-23,3,i,-79
Cc1ccc(CSc2sc(C(=O)c3ccccc3)c(N)c2C#N)cc1,i,6,26,97*,i,2
COc1cccc(NC(=O)CCC2CCN(C(=O)c3c(C)noc3C)CC2)c1,i,1,1,22,i,-2
O=C(CC1SC(=NCCc2ccccc2)N(/N=C/c2cccs2)C1=O)Nc1ccc(Cl)cc1 (stereo not given),i,36,-16,7,i,69*
Cc1nc(NC(=O)c2ccccc2)sc1C,i,32,-39,3,i,58*
COc1ccc(-n2c(=O)c(CCC(=O)N(C)Cc3cccs3)nc3ccccc32)cc1,i,0,·,·,i,-16
Fc1ccc(-c2nnc(Cc3ccc(Cl)cc3)o2)cc1,i,10,-7,17,i,32
Cc1ccc(C(=O)Nc2ncc(Cc3ccc(F)cc3)s2)o1,i,29,·,21,i,68*
CC(=O)Nc1ccc(NC(=O)C(C)Oc2ccc(Cl)cc2Cl)cc1 (stereo not given),i,11,7,-40,i,27
Cc1cc(C)n2nc(-c3sccc3-n3cccc3)cc2n1,i,5,·,62*,i,6
CCCCOC(=O)Sc1nc2ccccc2o1,i,1,·,94*,i,0
Clc1ccccc1-c1nn2c(-c3ccncc3)nnc2s1,i,-16,-3,72*,i,-14
CC(C)(C)c1ccc(/C([O-])=C(/C(=S)NCc2ccco2)[n+]2ccccc2)cc1,i,-7,12,84*,i,2
COc1ccccc1C(=O)NC(=S)Nc1ccccc1N1CCCC1,i,-58*,20,9,i,-63
C=CCn1c(=O)c2ccccc2n2c(SCC(=O)Nc3sc(C(=O)N(CC)CC)c(C)c3C(=O)OCC)nnc12,i,5,-4,-5,i,13
N/C(=N\OC(=O)COc1ccc2ccccc2c1Br)c1ccccn1,i,48,11,20,i,83*
COc1cc2c(cc1OC)CN(c1ccc(C(F)(F)F)cn1)CC2,i,66,-4,32,i,102*
CCCNC(=O)c1ccccc1NC(=O)CN(c1ccccc1)S(=O)(=O)N(C)C,i,4,-7,26,i,8
COc1n[nH]c(C(=O)Nc2nc3ccccc3s2)c1[N+](=O)[O-],i,-65*,4,12,i,-69

# High-throughput results as filed in PubChem.
